Hits are enriched below; roughly 1.7% of the tested compounds scored in any of these assays.
NS3 helicase inh: inhibitors of HCV NS3 helicase, primary screen, biochemical, Cy5 molecular beacon fluorescence. Hepatitis C virus NS3 helicase. NS3 helicase DNA unwinding. inhibition, % at 10.9 µM. 0.56% of 290,000 active;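 active = inhibition above the mean of all tested compounds plus 3 SD, set per campaign, cut at about 35% in these data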
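Material: hepatitis C virus NS3 helicase domain fragment enzyme; measured by: Cy5 fluorescence, 0 and 60 min reads; control set: DMSO and thioflavine S; incubation: 60 min unwinding reaction at 25 °C after ATP addition; read-out basis: % inhibition from 60/0 min fluorescence ratio, DMSO 0%, thioflavine S 100%; repeats: singlicate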
EBNA-1 inhibitor: EBNA-1 DNA-binding inhibitors, primary screen, biochemical, fluorescence polarization | inhibition, % at 14.8 µM | 0.34% of 300,000 active; in the data active = inhibition above about 28%
ZTA DNA inh: ZTA (EBV) inhibition in EBNA-1 counter-screen; P03206; ZTA-DNA binding, fluorescence polarization; inhibition, % at 11 µM; 0.15% of 320,000 active; in the data active = inhibition above about 33%
EBV gp42 block: Epstein-Barr virus gp42 inhibitors, primary screen, biochemical, uHTS, fluorescence polarization. inhibition, % (tested at 21.74 µM). AID 1085, 2008. Glycoprotein 42 (Epstein-Barr virus (strain AG876)), Q1HVG2. Fluorescence polarization binding assay, mP read-out. 0.42% of 220,000 active; in the data active = inhibition above about 50%
Target sequence (Q1HVG2 whole entry, looked up): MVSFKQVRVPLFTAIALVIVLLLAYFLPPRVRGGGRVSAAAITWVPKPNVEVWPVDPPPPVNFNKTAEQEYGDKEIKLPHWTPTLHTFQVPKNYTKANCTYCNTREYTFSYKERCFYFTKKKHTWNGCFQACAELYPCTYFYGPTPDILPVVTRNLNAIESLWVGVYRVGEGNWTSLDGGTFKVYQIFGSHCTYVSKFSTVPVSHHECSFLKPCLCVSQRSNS
MEX-5 binding: MEX-5 zinc finger RNA-binding disruptors – biochemical, C. elegans, fluorescence polarization, MLPCN library, primary screen; Zinc finger protein mex-5 (Caenorhabditis elegans), Q9XUB2; MEX-5/FITC-TCR2 RNA binding; active compounds read low; activity score (negative = inhibition of binding), % at 10 µM; 0.38% of 300,000 active;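 active = inhibition past about -25% in most replicates, and total fluorescence under double the plate's negative control median, limit read from the data; inconclusive = replicates evenly split on the limit, or fluorescence at least double controls; inactive = too little inhibition in most replicates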
Target sequence (Q9XUB2 whole entry, looked up): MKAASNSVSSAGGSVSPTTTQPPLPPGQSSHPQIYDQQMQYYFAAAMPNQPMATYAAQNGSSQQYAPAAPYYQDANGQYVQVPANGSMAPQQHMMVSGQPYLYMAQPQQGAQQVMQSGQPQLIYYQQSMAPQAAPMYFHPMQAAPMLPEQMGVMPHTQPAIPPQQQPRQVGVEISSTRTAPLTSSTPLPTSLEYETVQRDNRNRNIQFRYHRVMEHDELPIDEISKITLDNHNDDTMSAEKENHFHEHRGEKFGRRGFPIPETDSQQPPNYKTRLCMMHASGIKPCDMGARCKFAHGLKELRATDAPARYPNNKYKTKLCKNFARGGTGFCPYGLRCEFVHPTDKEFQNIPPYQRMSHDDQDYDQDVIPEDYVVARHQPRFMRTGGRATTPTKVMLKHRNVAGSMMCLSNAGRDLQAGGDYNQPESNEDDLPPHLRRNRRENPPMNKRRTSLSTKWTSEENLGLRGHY
core dimer inh: inhibitors of HCV core protein dimerization, primary screen, biochemical, TR-FRET, high-throughput | inhibition, % at 5 µM | 0.33% of 300,000 active | AID 1899, 2009 | TR-FRET GST/Flag-core106 dimerization, 1536-well;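 active = inhibition above the mean of all tested compounds plus 3 SD, set per screening campaign, cut at about 45% in these data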
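Assay system – GST-tagged and Flag-tagged HCV core protein residues 1-106 · Quantity – core106 proteins, GST 13.5 nM and Flag 17 nM · Benchmarks – unlabelled core106 and no-GST-core106 wells · Read-out basis – percent inhibition of core106 dimerization signal · Detection – time-resolved FRET, ex 340 nm, em 617 and 671 nm · Schedule – 4 h at 22.5 °C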
Numbers stand for hits; 0 = inactive; ? = inconclusive; - = not tested or not shown.

SMILES | NS3 helicase inh | EBNA-1 inhibitor | ZTA DNA inh | EBV gp42 block | MEX-5 binding | core dimer inh
O=[N+]([O-])c1cccc(/C=C/c2nc(C=Nc3ccccc3)c(O)o2)c1 | 0 | 0 | 0 | 0 | -43 | 0
CCCN1C(=O)/C(=C\C=C2/Sc3ccccc3N2CCO)SC1=S | 0 | 0 | 0 | 0 | 0 | 0
O=C(NCC(c1ccco1)N1CCc2ccccc2C1)C(=O)Nc1ccccc1F (stereo unspecified) | - | 0 | 0 | - | 0 | 0
CCOc1cc(C(c2c(C)[nH][nH]c2=O)c2c(C)[nH][nH]c2=O)cc(Cl)c1O | 0 | 0 | 0 | - | 0 | 0
CCCCn1nc(C(=O)NCC2COc3ccccc3O2)c2ccccc2c1=O (stereo unspecified) | - | - | 0 | - | - | -
Cc1ccc2nc3sc(C(=O)N4CCOCC4)c(N)c3cc2c1 | 0 | 0 | 0 | 0 | -44 | 0
O=C(N/N=C/C(Cl)=C\c1ccccc1)c1cnccn1 | 0 | 0 | 0 | 0 | 0 | 0
O=C(CCN1CCN(c2ccccc2)CC1)N/N=C/c1ccc(O)c(O)c1O | 0 | - | - | 58 | 0 | -
COc1cc(C(=O)NCC(=O)NNC(=O)C2COc3ccccc3O2)cc(OC)c1OC (stereo unspecified) | - | - | 0 | - | - | -
Nc1ccc(O)c2c1C(=O)c1ccccc1C2=O | 0 | 0 | 37 | 125 | 0 | 0
O=C(COC(=O)CCOc1ccccc1)NCc1ccco1 | 0 | 0 | 0 | 0 | 0 | 62
Cc1c(C(=O)OCC2CCCO2)[nH]c2c1C(=O)CC(c1ccco1)C2 (stereo unspecified) | 0 | 0 | 0 | 0 | 0 | 86
CCCCC1=CC2=C(c3ccco3)C(=O)C(C)(OC(=O)c3ccc(OC)cc3)C(=O)C2=CN1C1CCCC1 (stereo unspecified) | - | 0 | 0 | - | -29 | 59
Cn1c(=O)c2c(ncn2CC(=O)Nc2nc(-c3ccccc3Cl)cs2)n(C)c1=O | 0 | 27 | 0 | 0 | 0 | 0
O=c1[nH]c(CN2CCc3ccccc32)nc2scc(-c3cccs3)c12 | 0 | 0 | 0 | 0 | 0 | 48
CCC(=O)Nc1cccc(C2=NOC3(C2)C[C@@H](C(N)=O)N(C(=O)c2ccccc2C(=O)c2ccccc2)C3)c1 (stereo partly specified) | - | 0 | 0 | 0 | 0 | 0
Cc1c(C)n2c(SCC(=O)N3CCOCC3)nnc2[nH]c1=O | - | 0 | 0 | - | 0 | 0
CC(C)OC(=O)CC(=O)c1sc2nc3c(cc2c1N)CN(C)CC3 | 0 | 0 | 0 | 69 | -31 | 0
Cc1cccc2cc(/C=C3\N=C(c4ccccc4)OC3=O)c(N3CCOCC3)nc12 | 0 | 0 | 0 | 135 | 0 | 0
CN1CCC2(CC1)N=C(c1ccc(F)cc1)C(=S)N2C(=O)c1ccc(C(C)(C)C)cc1 | 0 | 0 | 0 | 0 | - | 0
CC1CCN(S(=O)(=O)c2ccc3c(c2)C(=NO)c2cc(S(=O)(=O)N4CCC(C)CC4)ccc2-3)CC1 | 0 | 0 | 0 | 0 | - | 0
N#Cc1cc2c(=O)n3ccccc3nc2n(-c2ccccc2Cl)c1=O | 0 | 0 | 0 | 0 | -27 | 0
NC(=O)c1nn(CC(=O)Nc2cccc(S(=O)(=O)N3CCCC3)c2)c(=O)c2ccccc12 | - | - | 0 | - | - | -
NS(=O)(=O)c1ccc2c(c1)C1C=CCC1C(C1CC=CCC1)N2 (stereo unspecified) | 0 | 0 | 0 | 0 | 0 | 65
CC(C)(C)C(=O)COC(=O)c1c2c(nc3ccccc13)CCC2 | 0 | 0 | 0 | 0 | 0 | 54
SMILES | NS3 helicase inh | EBNA-1 inhibitor | ZTA DNA inh | EBV gp42 block | MEX-5 binding | core dimer inh
CCN(CC)C(=O)Cn1nc(-c2ccncc2)nc1SCC(=O)Nc1ccc(OC)cc1 | 0 | 0 | 0 | - | 0 | 0
O=C(NC(NC(=S)Nc1ccc(Cl)cc1Cl)C(Cl)(Cl)Cl)c1cccc([N+](=O)[O-])c1 (stereo unspecified) | 0 | 0 | 0 | 60 | 0 | 0
C=CC1=C(C(=O)O)N2C(=O)[C@@H](NC(=O)/C(=N\O)c3csc(N)n3)[C@H]2SC1 (stereo in doubt) | - | 0 | 0 | - | -26 | 0
O=C(COc1ccc(F)c(Cl)c1)c1ccc[nH]1 | 0 | 0 | 0 | 0 | 0 | 0
COc1cc(C2C(C#N)=C(N)Oc3cc(C)oc(=O)c32)cc2c1OCO2 (stereo unspecified) | 0 | 0 | 0 | 0 | 0 | 65
CCCC(=O)Nc1ccc2nc(SCC(=O)N3CCCC3)sc2c1 | 0 | 0 | 0 | 0 | 0 | 0
CC1=C(C#N)C(=O)NC(=O)/C1=C/c1ccc(-c2ccc(S(N)(=O)=O)cc2)o1 | 0 | 0 | 0 | 0 | -33 | 0
Cc1ccc(SCc2cc(=O)c3c(=O)n(-c4ccccc4)[nH]c3[nH]2)cc1 | 0 | 0 | 0 | 0 | 0 | 0
CN(/N=C/c1ccc(-c2ccc([N+](=O)[O-])cc2)o1)c1ccccc1 | 0 | 0 | 0 | - | 0 | 55
O=C(Nc1nc(-c2cccs2)c(-c2ccccc2)s1)c1ccco1 | 0 | 0 | 0 | 0 | 0 | 0
CCN1C(=O)/C(=C2\SC(=S)N(NC(=O)c3ccccc3O)C2=O)c2ccccc21 | 0 | 0 | 0 | 0 | -40 | 0
CN1CC=C2C(C#N)=C(N)C(C#N)(C#N)C(CCc3ccccc3)C2C1 (stereo unspecified) | 0 | 0 | 0 | 0 | - | 0
COC(=O)CN1C(=S)N(c2ccc(OC)cc2)C(=O)/C1=C/c1ccc(OC)cc1 | 0 | 0 | 0 | 0 | 0 | 0
COc1cc(/C=C/C(=O)OCC(=O)Nc2c(C)n(C)n(-c3ccccc3)c2=O)cc(OC)c1OC | - | - | 0 | - | - | -
O=C(c1cc2cc(Cl)ccc2[nH]1)N1CCN(Cc2ccc3c(c2)OCO3)CC1 | 0 | 0 | 0 | - | 0 | 0
CCN(CC)c1ccc(C(=O)OCc2cc(=O)oc3cc(O)ccc23)cc1 | 0 | 0 | 0 | 0 | 0 | 50
CC1(C(=O)NCCOc2ccccc2Cl)CC1(Cl)Cl (stereo unspecified) | 0 | 0 | 0 | - | 0 | 0
O=C(NCc1cccnc1)c1ccc(COc2ccc(Cl)cc2Cl)o1 | 0 | 0 | 0 | 0 | 0 | 0
O=C(N/N=C/c1ccc([N+](=O)[O-])o1)c1cc(-c2ccncc2)nc2ccccc12 | 0 | 0 | 0 | 0 | 0 | 0
COC(=O)C1=C(O)/C(=C\c2ccc(CNS(=O)(=O)c3ccccc3)o2)N=C1C | 0 | 0 | 0 | 0 | 0 | 0
Cc1cnc(C(=O)NNC(=O)c2ccc(Br)cc2)cn1 | - | 0 | 0 | - | -41 | 0
O=C(CN1CCCc2ccccc21)NC(=O)NCc1ccco1 | 0 | 0 | 0 | 0 | 0 | 0
O=C(N/N=C/c1ccc(-c2cccc([N+](=O)[O-])c2)o1)c1ccc([N+](=O)[O-])cc1 | 0 | 0 | 0 | 0 | -35 | 0
Cc1nc(S/C(=C/c2ccc(-c3cccc(Cl)c3)o2)C(=O)O)n[nH]1 | 0 | 0 | 0 | 0 | -35 | 0
Cc1ccc(C)c(N2N=C(C(=O)N(CC(C)C)c3c(N)n(Cc4ccccc4)c(=O)[nH]c3=O)CCC2=O)c1 | 0 | 0 | 0 | - | 0 | 0
Cc1ccc(NC(=O)c2cc(-c3ccccc3)nn2-c2ccccc2)cc1 | 0 | 0 | 0 | 0 | 0 | 0
COc1cc(C(c2c(C)[nH][nH]c2=O)c2c(C)[nH][nH]c2=O)cc([N+](=O)[O-])c1O | 0 | 0 | 0 | 0 | -81 | 0
C=CCOc1ccc(CN(C)C(=O)CNC(=O)c2ccc(-c3ccccc3)cc2)cc1 | 0 | 0 | 0 | - | 0 | 0
Cc1cc([N+](=O)[O-])nn1CC(=O)NNC(=S)Nc1ccc([N+](=O)[O-])cc1 | 0 | 0 | 0 | 0 | -37 | 0

High-throughput results from PubChem BioAssay.
